Measured values published in ChEMBL document CHEMBL4261600 (Eur J Med Chem, 2018).

Columns and labels:
[1] = target: NUAK family SNF1-like kinase 1 (Homo sapiens) (UniProt O60285); assay: Binding affinity to wild-type human partial length ARK5 (E25 to I332 residues) expressed in bacterial expression system assessed as remaining unbound target protein level at 1000 nM by Kinomescan method relative to control
How it was run: (§1)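 Profiled in a KINOMEscan binding panel with the inhibitor at a single concentration of 1 μM. Binding to each kinase was read out as percent of control, relative to a DMSO control. Strong binders were defined as those with a percent control value below 1.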

[2] = target: Tyrosine-protein kinase HCK (Homo sapiens) (UniProt P08631); assay: Binding affinity to wild-type human full length HCK (M22 to P526 residues) expressed in bacterial expression system assessed as remaining unbound target protein level at 1000 nM by Kinomescan method relative to control
How it was run: (§2)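 Single-point competition binding screen across a panel of 468 kinases and mutants, with the inhibitor at 1 μM. Binding is read out as percent of a DMSO control, and targets below 1 percent control were classed as strong binders.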

[3] = system: Mast/stem cell growth factor receptor Kit (Homo sapiens), P10721 [V559D,T670I]; assay: Binding affinity to human partial length KIT V559D/T670I double mutant (Y545 to D952 residues) expressed in bacterial expression system assessed as remaining unbound target protein level at 1000 nM by Kinomescan method relative to control
How it was run: (§3)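 KINOMEscan competition-binding profiling across the panel of 468 kinases and mutants, with inhibitor tested at 1 μM. Binding is expressed as percent of control, with DMSO as the reference control.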

[4] = target: Serine/threonine-protein kinase RIO3 (Homo sapiens) (UniProt O14730); assay: Binding affinity to wild-type human full length RIOK3 (M1 to E519 residues) expressed in bacterial expression system assessed as remaining unbound target protein level at 1000 nM by Kinomescan method relative to control
How it was run: (§4)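 KINOMEscan competition binding profile across a panel of 468 kinases and mutants, with the inhibitor tested at a single concentration of 1 μM. Binding is reported as percent of control, meaning signal relative to a DMSO control.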

[5] = target: Mitogen-activated protein kinase 3 (Homo sapiens) (UniProt P27361); assay: Binding affinity to wild-type human full length ERK1 (M1 to P379 residues) expressed in bacterial expression system assessed as remaining unbound target protein level at 1000 nM by Kinomescan method relative to control; how it was run: as §2
[6] = target: Dual specificity tyrosine-phosphorylation-regulated kinase 2 (Homo sapiens) (UniProt Q92630); assay: Binding affinity to wild-type human full length DYRK2 (M1 to S528 residues) expressed in mammalian expression system assessed as remaining unbound target protein level at 1000 nM by Kinomescan method relative to control; how it was run: as §4
[7] = system: Tyrosine-protein kinase ABL1 (Homo sapiens), P00519 [F317L]; assay: Binding affinity to human non-phosphorylated ABL1 F317L mutant (S229 to K512 residues) expressed in mammalian expression system assessed as remaining unbound target protein level at 1000 nM by Kinomescan method relative to control; how it was run: as §3
[8] = target: Epidermal growth factor receptor (Homo sapiens) (UniProt P00533); assay: Binding affinity to wild-type human partial length EGFR (R669 to V1011 residues) expressed in bacterial expression system assessed as remaining unbound target protein level at 1000 nM by Kinomescan method relative to control
[9] = target: Serine/threonine-protein kinase Chk1 (Homo sapiens) (UniProt O14757); assay: Binding affinity to wild-type human partial length CHEK1 (M1 to G289 residues) expressed in bacterial expression system assessed as remaining unbound target protein level at 1000 nM by Kinomescan method relative to control; how it was run: as §4
[10] = target: Calcium/calmodulin-dependent protein kinase type 1D (Homo sapiens) (UniProt Q8IU85); assay: Binding affinity to wild-type human partial length CAMK1D (M1 to K299 residues) expressed in bacterial expression system assessed as remaining unbound target protein level at 1000 nM by Kinomescan method relative to control; how it was run: as §1
[11] = target: Death-associated protein kinase 1 (Homo sapiens) (UniProt P53355); assay: Binding affinity to wild-type human partial length DAPK1 (M1 to F296 residues) expressed in bacterial expression system assessed as remaining unbound target protein level at 1000 nM by Kinomescan method relative to control; how it was run: as §4
[12] = target: Vascular endothelial growth factor receptor 3 (Homo sapiens) (UniProt P35916); assay: Binding affinity to wild-type human partial length FLT4 (E821 to E1196 residues) expressed in bacterial expression system assessed as remaining unbound target protein level at 1000 nM by Kinomescan method relative to control
[13] = target: Platelet-derived growth factor receptor beta (Homo sapiens) (UniProt P09619); assay: Binding affinity to wild-type human partial length PDGFRB (V582 to Y1009 residues) expressed in bacterial expression system assessed as remaining unbound target protein level at 1000 nM by Kinomescan method relative to control
How it was run: (§5)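 KINOMEscan binding panel of 468 kinases/mutants. Inhibitor was tested at a single concentration of 1 μM. Binding is reported as percent of control, defined relative to a DMSO control.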

[14] = target: cAMP-dependent protein kinase catalytic subunit PRKX (Homo sapiens) (UniProt P51817); assay: Binding affinity to wild-type human partial length PRKX (M1 to F358 residues) expressed in bacterial expression system assessed as remaining unbound target protein level at 1000 nM by Kinomescan method relative to control
[15] = target: Tyrosine-protein kinase ITK/TSK (Homo sapiens) (UniProt Q08881); assay: Binding affinity to wild-type human partial length ITK (R335 to L620 residues) expressed in bacterial expression system assessed as remaining unbound target protein level at 1000 nM by Kinomescan method relative to control
[16] = target: Testis-specific serine/threonine-protein kinase 1 (Homo sapiens) (UniProt Q9BXA7); assay: Binding affinity to wild-type human full length TSSK1B (M1 to Q367 residues) expressed in bacterial expression system assessed as remaining unbound target protein level at 1000 nM by Kinomescan method relative to control; how it was run: as §4
[17] = target: Death-associated protein kinase 3 (Homo sapiens) (UniProt O43293); assay: Binding affinity to wild-type human partial length DAPK3 (M1 to A277 residues) expressed in bacterial expression system assessed as remaining unbound target protein level at 1000 nM by Kinomescan method relative to control; how it was run: as §5
[18] = target: Vascular endothelial growth factor receptor 1 (Homo sapiens) (UniProt P17948); assay: Binding affinity to wild-type human partial length FLT1 (R781 to F1239 residues) expressed in bacterial expression system assessed as remaining unbound target protein level at 1000 nM by Kinomescan method relative to control
[19] = target: Membrane-associated tyrosine- and threonine-specific cdc2-inhibitory kinase (Homo sapiens) (UniProt Q99640); assay: Binding affinity to wild-type human partial length PKMYT1 (A88 to G366 residues) expressed in bacterial expression system assessed as remaining unbound target protein level at 1000 nM by Kinomescan method relative to control
[20] = target: Serine/threonine-protein kinase PLK1 (Homo sapiens) (UniProt P53350); assay: Binding affinity to wild-type human partial length PLK1 (A33 to F325 residues) expressed in mammalian expression system assessed as remaining unbound target protein level at 1000 nM by Kinomescan method relative to control
Chain of Serine/threonine-protein kinase PLK1 (Homo sapiens) (P53350 whole entry, the tested form may be a part): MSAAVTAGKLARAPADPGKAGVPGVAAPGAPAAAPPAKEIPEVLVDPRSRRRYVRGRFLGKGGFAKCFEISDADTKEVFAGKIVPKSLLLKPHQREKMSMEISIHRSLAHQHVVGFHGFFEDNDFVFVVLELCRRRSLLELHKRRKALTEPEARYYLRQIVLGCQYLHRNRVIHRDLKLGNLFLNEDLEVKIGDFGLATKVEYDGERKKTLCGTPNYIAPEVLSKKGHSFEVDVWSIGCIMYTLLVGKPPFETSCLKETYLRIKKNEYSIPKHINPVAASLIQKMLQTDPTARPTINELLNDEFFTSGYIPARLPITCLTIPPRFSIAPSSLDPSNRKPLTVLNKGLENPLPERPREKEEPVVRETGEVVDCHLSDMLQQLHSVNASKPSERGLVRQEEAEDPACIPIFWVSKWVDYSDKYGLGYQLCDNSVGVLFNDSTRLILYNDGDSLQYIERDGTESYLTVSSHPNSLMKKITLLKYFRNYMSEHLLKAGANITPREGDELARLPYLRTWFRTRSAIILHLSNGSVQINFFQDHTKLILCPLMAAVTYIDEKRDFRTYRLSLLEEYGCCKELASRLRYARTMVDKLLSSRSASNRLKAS

Chain of Tyrosine-protein kinase ABL1 (Homo sapiens), P00519 [F317L] (P00519 whole entry F317L, the tested form may be a part): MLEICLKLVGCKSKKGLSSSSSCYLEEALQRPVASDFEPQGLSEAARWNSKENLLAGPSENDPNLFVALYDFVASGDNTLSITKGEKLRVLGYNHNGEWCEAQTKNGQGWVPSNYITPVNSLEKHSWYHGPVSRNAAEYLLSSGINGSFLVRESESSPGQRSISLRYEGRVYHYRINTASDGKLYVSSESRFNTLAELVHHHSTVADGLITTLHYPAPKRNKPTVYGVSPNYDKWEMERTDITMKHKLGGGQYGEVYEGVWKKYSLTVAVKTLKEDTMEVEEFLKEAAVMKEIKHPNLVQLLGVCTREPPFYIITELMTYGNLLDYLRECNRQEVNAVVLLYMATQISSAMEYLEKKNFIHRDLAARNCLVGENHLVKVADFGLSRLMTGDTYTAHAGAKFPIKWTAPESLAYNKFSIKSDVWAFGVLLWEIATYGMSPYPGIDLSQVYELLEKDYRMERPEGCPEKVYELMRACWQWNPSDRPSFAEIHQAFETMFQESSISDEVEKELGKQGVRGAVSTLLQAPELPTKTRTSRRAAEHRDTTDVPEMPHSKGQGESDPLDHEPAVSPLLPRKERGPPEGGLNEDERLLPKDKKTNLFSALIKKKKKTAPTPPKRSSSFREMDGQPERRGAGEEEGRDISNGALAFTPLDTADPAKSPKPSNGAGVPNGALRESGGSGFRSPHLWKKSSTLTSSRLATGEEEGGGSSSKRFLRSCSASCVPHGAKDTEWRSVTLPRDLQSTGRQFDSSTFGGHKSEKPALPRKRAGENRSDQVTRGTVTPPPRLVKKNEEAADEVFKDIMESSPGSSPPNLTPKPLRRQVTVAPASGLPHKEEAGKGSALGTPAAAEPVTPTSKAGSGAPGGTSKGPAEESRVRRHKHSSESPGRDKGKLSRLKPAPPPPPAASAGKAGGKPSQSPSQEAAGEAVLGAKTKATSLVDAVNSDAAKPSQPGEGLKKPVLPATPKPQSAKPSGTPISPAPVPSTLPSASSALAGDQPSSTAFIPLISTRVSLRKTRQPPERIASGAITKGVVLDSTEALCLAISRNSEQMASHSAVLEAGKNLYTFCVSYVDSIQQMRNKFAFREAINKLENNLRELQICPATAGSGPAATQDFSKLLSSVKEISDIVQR
Chain of Mast/stem cell growth factor receptor Kit (Homo sapiens), P10721 [V559D,T670I] (P10721 whole entry V559D/T670I, the tested form may be a part): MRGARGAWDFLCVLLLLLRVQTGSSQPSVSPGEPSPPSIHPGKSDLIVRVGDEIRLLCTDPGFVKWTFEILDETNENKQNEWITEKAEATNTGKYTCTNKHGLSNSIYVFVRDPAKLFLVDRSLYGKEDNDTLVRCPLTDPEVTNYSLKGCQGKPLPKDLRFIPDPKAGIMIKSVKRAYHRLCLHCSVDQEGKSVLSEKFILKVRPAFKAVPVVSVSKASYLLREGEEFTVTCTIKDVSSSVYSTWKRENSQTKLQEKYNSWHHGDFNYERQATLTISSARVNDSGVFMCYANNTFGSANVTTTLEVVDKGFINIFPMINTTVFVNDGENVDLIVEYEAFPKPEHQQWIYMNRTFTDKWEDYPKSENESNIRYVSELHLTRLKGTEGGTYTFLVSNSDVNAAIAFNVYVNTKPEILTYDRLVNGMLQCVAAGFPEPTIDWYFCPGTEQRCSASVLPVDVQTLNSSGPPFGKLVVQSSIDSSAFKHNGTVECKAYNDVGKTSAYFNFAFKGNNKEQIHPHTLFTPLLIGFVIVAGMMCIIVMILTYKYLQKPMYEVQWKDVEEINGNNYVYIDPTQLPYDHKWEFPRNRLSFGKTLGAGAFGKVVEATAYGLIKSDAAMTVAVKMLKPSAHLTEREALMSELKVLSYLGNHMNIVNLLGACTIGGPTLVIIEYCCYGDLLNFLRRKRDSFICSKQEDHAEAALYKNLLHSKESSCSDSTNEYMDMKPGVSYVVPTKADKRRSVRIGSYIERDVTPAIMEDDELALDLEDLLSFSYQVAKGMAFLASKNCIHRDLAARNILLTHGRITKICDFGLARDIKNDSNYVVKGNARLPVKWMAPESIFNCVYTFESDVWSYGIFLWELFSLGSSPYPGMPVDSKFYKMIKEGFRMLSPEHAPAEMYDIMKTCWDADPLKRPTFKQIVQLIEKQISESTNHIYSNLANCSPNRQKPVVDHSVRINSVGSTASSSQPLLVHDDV
Chain of cAMP-dependent protein kinase catalytic subunit PRKX (Homo sapiens) (P51817 whole entry, the tested form may be a part): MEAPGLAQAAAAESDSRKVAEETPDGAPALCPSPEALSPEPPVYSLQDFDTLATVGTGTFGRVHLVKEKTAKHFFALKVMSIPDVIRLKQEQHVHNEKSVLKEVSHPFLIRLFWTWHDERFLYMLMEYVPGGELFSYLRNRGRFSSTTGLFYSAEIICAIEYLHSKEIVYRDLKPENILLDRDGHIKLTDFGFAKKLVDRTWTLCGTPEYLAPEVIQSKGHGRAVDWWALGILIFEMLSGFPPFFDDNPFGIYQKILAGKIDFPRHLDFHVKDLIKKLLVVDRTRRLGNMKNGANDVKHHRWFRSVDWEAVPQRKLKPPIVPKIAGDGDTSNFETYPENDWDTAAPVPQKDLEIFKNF
Chain of Serine/threonine-protein kinase Chk1 (Homo sapiens) (O14757 whole entry, the tested form may be a part): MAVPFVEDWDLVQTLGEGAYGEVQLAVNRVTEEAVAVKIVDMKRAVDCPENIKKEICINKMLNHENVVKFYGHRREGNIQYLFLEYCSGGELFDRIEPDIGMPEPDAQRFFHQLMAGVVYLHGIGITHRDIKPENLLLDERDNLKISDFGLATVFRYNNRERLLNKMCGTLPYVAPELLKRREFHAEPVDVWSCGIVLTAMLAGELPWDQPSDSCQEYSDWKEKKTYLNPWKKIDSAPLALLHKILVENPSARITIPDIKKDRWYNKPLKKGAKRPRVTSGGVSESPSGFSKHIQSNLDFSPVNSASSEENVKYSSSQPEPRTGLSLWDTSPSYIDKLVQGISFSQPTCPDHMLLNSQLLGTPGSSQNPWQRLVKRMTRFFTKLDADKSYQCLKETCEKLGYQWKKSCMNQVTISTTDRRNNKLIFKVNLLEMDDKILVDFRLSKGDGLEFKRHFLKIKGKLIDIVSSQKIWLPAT
Chain of Death-associated protein kinase 1 (Homo sapiens) (P53355 whole entry, looked up, the tested form may be a part): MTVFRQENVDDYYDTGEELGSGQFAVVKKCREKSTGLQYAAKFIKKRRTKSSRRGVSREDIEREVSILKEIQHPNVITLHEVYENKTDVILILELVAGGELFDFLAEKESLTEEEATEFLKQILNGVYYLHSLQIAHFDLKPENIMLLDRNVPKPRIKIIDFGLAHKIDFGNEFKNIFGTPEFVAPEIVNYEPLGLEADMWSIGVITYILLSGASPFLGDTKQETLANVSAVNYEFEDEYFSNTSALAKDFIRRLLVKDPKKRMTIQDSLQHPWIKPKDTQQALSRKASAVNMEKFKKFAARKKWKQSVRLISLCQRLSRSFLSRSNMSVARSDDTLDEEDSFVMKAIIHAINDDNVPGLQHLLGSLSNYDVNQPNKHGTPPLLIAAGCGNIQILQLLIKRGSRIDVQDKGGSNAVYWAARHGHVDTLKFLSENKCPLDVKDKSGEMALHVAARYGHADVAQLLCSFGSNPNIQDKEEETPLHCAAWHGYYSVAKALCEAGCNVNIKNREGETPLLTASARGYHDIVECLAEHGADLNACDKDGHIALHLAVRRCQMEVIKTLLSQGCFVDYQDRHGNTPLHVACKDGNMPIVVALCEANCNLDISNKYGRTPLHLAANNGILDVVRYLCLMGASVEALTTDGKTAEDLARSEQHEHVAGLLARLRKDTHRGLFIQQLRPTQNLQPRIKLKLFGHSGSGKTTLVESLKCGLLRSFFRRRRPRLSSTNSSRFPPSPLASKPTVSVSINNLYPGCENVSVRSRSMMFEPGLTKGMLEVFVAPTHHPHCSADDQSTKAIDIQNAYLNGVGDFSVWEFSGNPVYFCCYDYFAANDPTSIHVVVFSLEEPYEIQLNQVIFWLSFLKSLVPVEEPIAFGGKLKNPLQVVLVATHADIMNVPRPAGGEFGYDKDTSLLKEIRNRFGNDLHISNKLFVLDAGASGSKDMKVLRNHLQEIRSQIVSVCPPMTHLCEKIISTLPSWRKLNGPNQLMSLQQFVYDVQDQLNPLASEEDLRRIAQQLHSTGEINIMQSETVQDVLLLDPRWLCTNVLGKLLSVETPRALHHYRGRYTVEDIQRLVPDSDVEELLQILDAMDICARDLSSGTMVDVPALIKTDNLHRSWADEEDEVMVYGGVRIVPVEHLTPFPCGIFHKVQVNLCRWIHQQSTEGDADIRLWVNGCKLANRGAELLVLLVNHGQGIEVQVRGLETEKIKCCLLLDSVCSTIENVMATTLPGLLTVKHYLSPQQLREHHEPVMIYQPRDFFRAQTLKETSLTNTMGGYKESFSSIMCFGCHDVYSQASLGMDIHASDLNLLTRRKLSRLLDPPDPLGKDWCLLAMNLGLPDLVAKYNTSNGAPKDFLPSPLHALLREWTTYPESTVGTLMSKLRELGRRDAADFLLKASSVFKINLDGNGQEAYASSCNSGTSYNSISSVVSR

With `COCCN[C@H]1CC[C@H](Nc2cc(-c3csc(NCC4(C#N)CCOCC4)n3)c(Cl)cn2)CC1` the Activity [1] was 100%, the Activity [2] was 100% and the Activity [3] was 89%. The Activity [4] was 99%, the Activity [5] was 90% and the Activity [6] was 5.2%. The Activity [7] was 100%, the Activity [8] was 94% and the Activity [9] was 91%. The Activity [10] was 100%, the Activity [11] was 80% and the Activity [12] was 88%. It also gave an Activity [13] of 91%, an Activity [14] of 91% and an Activity [15] of 84%. It also gave an Activity [16] of 93%, an Activity [17] of 63% and an Activity [18] of 98%. It also gave an Activity [19] of 100% and an Activity [20] of 75%.
